{
  "source": "ChEMBL document CHEMBL4414568",
  "about": "“Development of Novel Irreversible Pyruvate Kinase M2 Inhibitors” (J Med Chem, 2019)",
  "key": {"PC-3": {"test_system": "PC-3", "assay": "Antiproliferative activity against human PC3 cells assessed as reduction in cell viability incubated for 24 hrs by MTT assay", "assay_type": "functional, cell-based", "settings": "PC-3, 24 h", "how_it_was_run": "(§1)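 Cells seeded at 3,500 per well in 10% FBS and left overnight, then exposed to test agent or vehicle in 5% FBS for 24 h. MTT added for 1 h, then medium swapped for DMSO and absorbance read at 560 nm. Viability given as percent of vehicle-treated control. Run in triplicate.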"}, "Pyruvate kinase PKM [1]": {"biological_target": "T1, Pyruvate kinase PKM (Homo sapiens, UniProt P14618)", "T1 sequence (P14618 2-531 limits assumed)": "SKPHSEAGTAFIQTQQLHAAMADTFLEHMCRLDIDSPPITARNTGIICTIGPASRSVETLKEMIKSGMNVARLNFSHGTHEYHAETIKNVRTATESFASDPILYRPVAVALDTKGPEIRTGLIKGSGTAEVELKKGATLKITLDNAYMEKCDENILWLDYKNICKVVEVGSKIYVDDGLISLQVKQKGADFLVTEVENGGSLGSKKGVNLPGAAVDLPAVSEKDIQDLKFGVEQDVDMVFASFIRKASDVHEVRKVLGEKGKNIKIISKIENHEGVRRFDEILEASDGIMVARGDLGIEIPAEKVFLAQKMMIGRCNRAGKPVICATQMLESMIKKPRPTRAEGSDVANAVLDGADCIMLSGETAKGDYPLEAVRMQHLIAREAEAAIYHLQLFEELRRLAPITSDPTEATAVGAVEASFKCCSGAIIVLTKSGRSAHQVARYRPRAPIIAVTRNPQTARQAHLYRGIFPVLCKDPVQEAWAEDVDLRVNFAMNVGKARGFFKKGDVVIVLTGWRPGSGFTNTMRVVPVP", "assay": "Inhibition of N-(4-(3-(3-(Methylamino)-3-oxopropyl)-5-(4'-(prop-2-yn-1-yloxy)-[1,1'-biphenyl]-4-yl)-1H-pyrazol-1-yl)phenyl)propiolamide binding to PKM2 in human PC9 cells at 1 uM preincubated for 1 hr followed by probe addition and measured after 1 hr using antibody by Western blot analysis", "assay_type": "cell-based", "how_it_was_run": "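PC-9 cells pretreated with 1 µM compound or DMSO for 1 h, then alkyne probe added at 0.5, 1 or 2 µM for 1 h at 37 °C. Lysates put through Cu-catalysed click with biotin-azide, streptavidin beads 16 h at 4 °C, washes with 0.5% SDS/PBS, 10% SDS-PAGE and PKM2 Western blot.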"}, "Pyruvate kinase PKM [2]": {"biological_target": "T1, Pyruvate kinase PKM", "assay": "Inhibition of PKM2 in human PC9 cells assessed as reduction in beta-catenin phosphorylation at 0.5 uM incubated for 24 hrs by Western blot analysis", "assay_type": "cell-based", "how_it_was_run": "(§2)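 PC-9 cells seeded at 5 × 10^5 cells/mL; after 24 h given 0–1 µM compound or DMSO for 24 h. Lysates run on 10% SDS-PAGE, transferred to nitrocellulose, probed for PKM2, EGFR, p-STAT3, STAT3, p-β-catenin, β-catenin and β-actin with HRP secondaries, ECL detection.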"}, "[3]": {"assay": "Toxicity in athymic nude mouse xenografted with human PC9 cells assessed as reduction in body weight at 10 mg/kg, ip administered once daily for 25 days measured during compound dosing", "assay_type": "organism-based", "settings": "in vivo, 600 h", "how_it_was_run": "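Female nude mice, 6 weeks old, given s.c. 1 × 10^6 PC-9 cells in Matrigel (1:1). From day 7, once-daily i.p. vehicle or 10 mg/kg compound in sterile water with 0.5% methylcellulose and 0.1% Tween-80, n = 8 per group, for 25 days. Tumor volume and body weight followed, tumors weighed at end.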"}, "[4]": {"biological_target": "T2, Malonate--CoA ligase ACSF3, mitochondrial (Homo sapiens) (UniProt Q4G176)", "T2 sequence (whole entry)": "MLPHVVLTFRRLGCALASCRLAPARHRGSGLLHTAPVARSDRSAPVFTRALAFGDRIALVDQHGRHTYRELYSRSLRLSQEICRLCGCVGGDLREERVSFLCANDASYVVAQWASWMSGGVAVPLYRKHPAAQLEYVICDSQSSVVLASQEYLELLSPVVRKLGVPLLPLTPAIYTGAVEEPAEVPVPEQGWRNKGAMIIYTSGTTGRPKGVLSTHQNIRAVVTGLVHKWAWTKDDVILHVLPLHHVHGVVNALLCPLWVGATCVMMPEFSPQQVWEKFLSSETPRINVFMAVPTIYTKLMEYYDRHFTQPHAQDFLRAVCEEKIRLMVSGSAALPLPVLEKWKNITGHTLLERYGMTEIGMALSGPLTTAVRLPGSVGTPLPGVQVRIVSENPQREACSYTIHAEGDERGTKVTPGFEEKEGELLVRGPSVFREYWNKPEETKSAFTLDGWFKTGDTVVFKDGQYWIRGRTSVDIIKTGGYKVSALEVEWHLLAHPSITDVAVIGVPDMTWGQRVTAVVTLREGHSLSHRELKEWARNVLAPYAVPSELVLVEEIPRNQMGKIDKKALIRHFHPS", "assay": "Binding affinity to ACSF3 in human PC9 cells incubated for 1 hr by ABPP-SILAC assay", "assay_type": "cell-based", "how_it_was_run": "(§3)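 PC-9 cells passaged at least six times in SILAC DMEM with 10% dialyzed FBS plus 100 µg/mL light or 13C/15N-labeled Arg/Lys. Heavy cells got ABPP probe (1 µM) and light cells DMSO, 1 h at 37 °C. Cells mixed 1:1, sonicated, spun at 100,000g, protein normalized to 1 mg/mL. Click biotin-azide, streptavidin bead pulldown 16 h at 4 °C, SDS-PAGE, on-bead trypsin digestion, LC-MS/MS.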"}, "Pyruvate kinase PKM [5]": {"biological_target": "T1, Pyruvate kinase PKM", "assay": "Inhibition of PKM2 in human PC9 cells assessed as increase in oxygen consumption rate at 0.25 to 1 uM preincubated for 4 hrs followed by glucose/oligomycin/2-DG addition and measured after 1 hr by seahorse XFe96 analyser based assay", "assay_type": "cell-based", "how_it_was_run": "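PC-9 cells, 5 × 10^4 per well, seeded 24 h ahead, then treated with DMSO or compound at 0.25, 0.5 or 1 µM for 4 h at 37 °C. Cells held 1 h without CO2 in glycolysis medium. Seahorse glycolysis stress test with serial injections of 10 mM glucose, oligomycin and 50 mM 2-DG; ECAR and OCR recorded together. Six wells per point.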"}, "NCI-H157 [6]": {"test_system": "NCI-H157", "assay": "Antiproliferative activity against human NCI-H157 cells expressing wild type EGFR assessed as reduction in cell viability incubated for 24 hrs by MTT assay", "assay_type": "functional, cell-based", "settings": "NCI-H157, 24 h", "how_it_was_run": "as §1"}, "[7]": {"biological_target": "Alpha-enolase (Homo sapiens) (UniProt P06733)", "sequence (P06733 whole entry)": "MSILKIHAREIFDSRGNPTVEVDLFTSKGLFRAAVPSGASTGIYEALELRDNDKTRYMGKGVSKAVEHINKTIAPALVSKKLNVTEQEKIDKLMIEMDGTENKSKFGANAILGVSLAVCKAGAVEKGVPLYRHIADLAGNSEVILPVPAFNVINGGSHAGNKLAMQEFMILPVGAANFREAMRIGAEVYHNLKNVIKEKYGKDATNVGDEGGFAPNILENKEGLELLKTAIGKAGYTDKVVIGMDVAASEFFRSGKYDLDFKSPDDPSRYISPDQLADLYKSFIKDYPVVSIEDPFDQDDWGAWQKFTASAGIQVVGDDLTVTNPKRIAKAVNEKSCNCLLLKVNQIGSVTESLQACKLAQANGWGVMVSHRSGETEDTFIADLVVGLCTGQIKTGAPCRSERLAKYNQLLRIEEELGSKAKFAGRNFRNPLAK", "assay": "Binding affinity to ENOA in human PC9 cells incubated for 1 hr by ABPP-SILAC assay", "assay_type": "cell-based", "how_it_was_run": "as §3"}, "Pyruvate kinase PKM [8]": {"biological_target": "T1, Pyruvate kinase PKM", "assay": "Inhibition of PKM2 in human PC9 cells assessed as reduction in STAT3 phosphorylation incubated for 24 hrs by Western blot analysis", "assay_type": "cell-based", "how_it_was_run": "as §2"}, "NCI-H157 [9]": {"test_system": "NCI-H157", "assay": "Antiproliferative activity against human NCI-H157 cells assessed as reduction in cell viability incubated for 24 hrs by MTT assay", "assay_type": "functional, cell-based", "settings": "NCI-H157, 24 h", "how_it_was_run": "as §1"}, "PC-9": {"test_system": "PC-9", "assay": "Induction of ROS production in human PC9 cells at 0.25 and 0.5 uM incubated for 6 hrs by H2DCFDA dye-based fluorescence assay", "assay_type": "functional, cell-based", "how_it_was_run": "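PC-9 cells at 2 × 10^4 per well, after 24 h treated with compound or DMSO for 6 h. Cells washed, given 1X ROS label in assay buffer for 45 min at 37 °C in the dark, fluorescence read at Ex/Em 495/529 nm as an end point. n = 3.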"}, "Pyruvate kinase PKM [10]": {"biological_target": "T1, Pyruvate kinase PKM", "assay": "Binding affinity to PKM2 in human PC9 cells incubated for 1 hr by ABPP-SILAC assay", "assay_type": "cell-based", "how_it_was_run": "as §3"}, "NCI-H1650": {"test_system": "NCI-H1650", "assay": "Antiproliferative activity against human NCI-H1650 cells harboring EGFR mutant assessed as reduction in cell viability incubated for 24 hrs by MTT assay", "assay_type": "functional, cell-based", "settings": "NCI-H1650, 24 h", "how_it_was_run": "as §1"}, "Pyruvate kinase PKM [11]": {"biological_target": "T1, Pyruvate kinase PKM", "assay": "Inhibition of PKM2 in human PC9 cells assessed as reduction in STAT3 expression incubated for 24 hrs by Western blot analysis", "assay_type": "cell-based", "how_it_was_run": "as §2"}},
  "note": "Activity calls are given as the source filed them. The rule behind the calls is not given here.",
  "data": [
    {"compound": "C#CC(=O)Nc1ccc(-n2nc(CCC(=O)NC)cc2-c2ccc(-c3ccc(C(F)(F)F)cc3)cc2)cc1", "values": [
      {"measurement": "IC50", "setting": "PC-3", "value": 0.6, "unit": "µM"},
      {"measurement": "inhibition", "setting": "Pyruvate kinase PKM [1]", "value": "Active"},
      {"measurement": "inhibition", "setting": "Pyruvate kinase PKM [2]", "value": "inactive"},
      {"measurement": "Activity", "setting": "[3]", "value": "Non-Toxic"},
      {"measurement": "Activity", "setting": "[4]", "value": "Active"},
      {"measurement": "inhibition", "setting": "Pyruvate kinase PKM [5]", "value": "Active"},
      {"measurement": "IC50", "setting": "NCI-H157 [6]", "value": "> 2", "unit": "µM"},
      {"measurement": "Activity", "setting": "[7]", "value": "Active"},
      {"measurement": "inhibition", "setting": "Pyruvate kinase PKM [8]", "value": "Dose-dependent effect"},
      {"measurement": "IC50", "setting": "NCI-H157 [9]", "value": "> 2", "unit": "µM"},
      {"measurement": "Activity", "setting": "PC-9", "value": "inactive"},
      {"measurement": "Activity", "setting": "Pyruvate kinase PKM [10]", "value": "Active"},
      {"measurement": "IC50", "setting": "NCI-H1650", "value": 0.2, "unit": "µM"},
      {"measurement": "inhibition", "setting": "Pyruvate kinase PKM [11]", "value": "Dose-dependent effect"}
    ]}
  ]
}
